Experimental data collected from several papers.
Compare with care: the assays were run in different laboratories.
Target: Phosphatidylinositol 4,5-bisphosphate 3-kinase catalytic subunit delta isoform (PIK3CD, Homo sapiens, UniProt O00329)
One construct used (O00329 1-1044): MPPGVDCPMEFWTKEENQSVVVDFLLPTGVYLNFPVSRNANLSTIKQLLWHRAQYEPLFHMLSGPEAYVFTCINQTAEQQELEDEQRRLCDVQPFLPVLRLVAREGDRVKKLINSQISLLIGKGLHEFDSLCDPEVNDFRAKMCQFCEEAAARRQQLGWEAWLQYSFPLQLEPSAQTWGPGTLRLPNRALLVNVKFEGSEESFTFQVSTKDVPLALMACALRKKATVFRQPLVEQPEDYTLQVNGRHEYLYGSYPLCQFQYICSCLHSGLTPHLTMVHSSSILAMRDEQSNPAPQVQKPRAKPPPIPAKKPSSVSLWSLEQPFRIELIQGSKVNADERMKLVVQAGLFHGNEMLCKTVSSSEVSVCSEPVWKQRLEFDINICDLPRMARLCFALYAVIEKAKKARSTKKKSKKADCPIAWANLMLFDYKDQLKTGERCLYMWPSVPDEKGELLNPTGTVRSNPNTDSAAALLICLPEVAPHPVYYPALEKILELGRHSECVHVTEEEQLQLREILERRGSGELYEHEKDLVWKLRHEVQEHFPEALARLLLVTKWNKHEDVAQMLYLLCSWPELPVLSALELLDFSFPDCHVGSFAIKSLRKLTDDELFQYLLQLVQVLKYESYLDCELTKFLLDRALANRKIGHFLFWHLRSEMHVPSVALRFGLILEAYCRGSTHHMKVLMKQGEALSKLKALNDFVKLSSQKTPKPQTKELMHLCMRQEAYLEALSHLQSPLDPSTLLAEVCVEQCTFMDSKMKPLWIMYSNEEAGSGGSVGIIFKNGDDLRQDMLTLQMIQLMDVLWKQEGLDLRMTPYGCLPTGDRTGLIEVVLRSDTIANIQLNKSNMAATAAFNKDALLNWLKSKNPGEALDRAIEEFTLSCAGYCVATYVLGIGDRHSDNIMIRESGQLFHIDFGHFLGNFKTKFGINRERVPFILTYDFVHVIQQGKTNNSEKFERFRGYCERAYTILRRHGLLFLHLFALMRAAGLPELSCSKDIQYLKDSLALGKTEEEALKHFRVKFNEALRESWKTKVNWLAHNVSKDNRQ

`CC(C)(O)c1cncc(-c2nc3ccc(F)cc3n2C2CC2)c1` has a remaining binding of 100% (cell-free assay, competition with immobilised ligand; 1 µM).
`Nc1ncnc2occ(-c3ccc(NC(=O)Nc4cc(C(F)(F)F)ccc4F)cc3)c12` gave a remaining signal of 69% (cell-free assay, inhibitor; 20 µM).
For `O=C(CSc1nc2nccnc2c(=O)n1CCc1ccccc1)Nc1ccccc1`, the inhibition was < 20% (enzyme activity, inhibitor; 10 µM).
`CO[C@@H](C)c1c(Nc2ccc([C@@H](N(C)C(=O)C3CCS(=O)(=O)CC3)C(F)(F)F)cc2)cnc2cc(Cl)nn12` gave a remaining binding of 87% (cell-free assay, competition with immobilised ligand; 1 µM).
With `CC(C)CCn1c(SCC(=O)Nc2ccccc2C(F)(F)F)nc2nccnc2c1=O` the inhibition was < 20% (enzyme activity, inhibitor; 10 µM).
`Cc1ccc(C(=O)NCc2ccsc2)cc1C#Cc1cn(C(C)C)c2ncnc(N)c12` gave an activity vs control of 98% (enzyme activity, inhibitor; 1 µM).
`CN(CCCC(F)(F)F)c1nccc(-c2cnn3ncccc23)n1` gave a remaining binding of 100% (binding; 1 µM).
The remaining activity of `Cc1ccc(C(=O)Nc2ccc(CN3CCN(C)CC3)c(C(F)(F)F)c2)cc1C#Cc1cnc2cccnn12` is reported as 83% (enzyme activity, inhibitor; 23.5 nM).
For `CS(=O)(=O)Nc1cc(-c2ccc3ncnc(Nc4ccc(F)c(Cl)c4)c3c2)cnc1Cl`, the inhibition was 90 to 100% (enzyme activity, inhibitor, FRET; 10 µM).
